Reference: ChEMBL document CHEMBL2203058, “Isolation of steroidal glycosides from the Caribbean sponge Pandaros acanthifolium” (J Nat Prod, 2012)
Calls of active or inactive are those of the source. The rule behind the calls is not given here.

Assays:
U-373MG ATCC [1] = assay: (§1) Antioxidant activity in human U373 cells assessed as increase of antioxidant response element-mediated phase 2 protein expression at 25 ug/ml after 24 hrs by luciferase reporter gene assay relative to control; format: functional
Procedure, shortened: (§2)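 U373 astrocytoma cells stably carrying firefly luciferase under ARE control, grown in DMEM with 10% FCS and antibiotics. 5 × 10^4 cells/well seeded in quadruplicate, exposed 24 h to 25, 10, 5 or 2.5 μg/mL glycoside, then luciferase read. Controls: mock-treated and DMSO 0.25% v/v. Activity expressed as fold change versus 25 μM tert-butylhydroquinone; >2-fold over TBHQ scored a hit.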

[2] = test system: xenobiotic response element (XRE)-mediated transcriptional activity; assay: Toxicity in human U373 cells assessed as effect on xenobiotic response element-mediated activity at 2.5 to 25 ug/ml after 24 hrs by luciferase reporter gene assay; format: cell-based, U-373MG ATCC; conditions: read-out: FC
Procedure, shortened: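 XRE counterscreen: U373 astrocytoma cells stably carrying a luciferase cassette driven by the xenobiotic response element, grown in DMEM with 10% FCS and antibiotics. 5 × 10^4 cells/well in quadruplicate, 24 h with 25, 10, 5 or 2.5 μg/mL glycoside, then luciferase activity measured. Mock and DMSO (0.25% v/v) controls.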

U-373MG ATCC [3] = assay: Cytoprotective activity in H2O2-stimulated human U373 cells assessed as increase of SOD activity treated 24 hrs before H2O2 stimulation measured after 24 hrs; format: functional, cell-based
Procedure, shortened: (§3)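 U373 cells at 2 × 10^4/well in quadruplicate, pretreated 24 h with 25, 10, 5 or 2.5 μg/mL glycoside. Media replaced with fresh media containing glycoside plus 300 μM H2O2 for 24 h more. Cells PBS-washed, lysed by three freeze–thaw cycles, centrifuged; SOD (WST-1/xanthine oxidase inhibition, […], against SOD standard curve) or GPx measured by colorimetric kits.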

[4] = Antioxidant activity in human U373 cells assessed as increase of antioxidant response element-mediated phase 2 protein expression after 24 hrs by luciferase reporter gene assay relative to TBHQ; format: functional, U-373MG ATCC; procedure, shortened: as §2
[5] = as §1; format: functional, U-373MG ATCC; procedure, shortened: as §2
[6] = Cytotoxicity against human U373 cells; format: cell-based; conditions: u-373mg atcc
Procedure, shortened: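 Viability measured by MTT tetrazolium reduction in parallel reporter U373 cultures under the reporter assay conditions: 24 h with 25, 10, 5 or 2.5 μg/mL glycoside, quadruplicate wells.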

U-373MG ATCC [7] = assay: Antioxidant activity in human U373 cells assessed as increase of antioxidant response element-mediated phase 2 protein expression after 24 hrs by luciferase reporter gene assay; format: functional, cell-based; procedure, shortened: as §2
U-373MG ATCC [8] = assay: Cytoprotective activity in H2O2-stimulated human U373 cells assessed as increase of glutathione peroxidase activity treated 24 hrs before H2O2 stimulation measured after 24 hrs; format: functional, cell-based; procedure, shortened: as §3
U-373MG ATCC [9] = assay: Cytoprotective activity in human U373 cells assessed as effect of H2O2-stimulated lipid peroxidation assay at 2.5 to 25 ug/ml treated 24 hrs before H2O2 stimulation measured after 24 hrs by TBARS assay; format: functional, cell-based
Procedure, shortened: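 U373 cells at 2 × 10^4/well in quadruplicate, 24 h pretreatment with 25, 10, 5 or 2.5 μg/mL glycoside, then 24 h in fresh media with glycoside and 300 μM H2O2. PBS-washed cells lysed by freeze–thaw; uncentrifuged lysate assayed for TBARS (MDA–TBA adduct, A532), calibrated with MDA 0–100 nmol/mL, reported as MDA equivalents. Mock and 0.25% DMSO controls.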

U-373MG ATCC [10] = assay: Cytoprotective activity in H2O2-stimulated human U373 cells assessed as increase of glutathione peroxidase activity at 2.5 to 25 ug/ml treated 24 hrs before H2O2 stimulation measured after 24 hrs; format: functional, cell-based; procedure, shortened: as §3
U-373MG ATCC [11] = assay: Cytoprotective activity in H2O2-stimulated human U373 cells assessed as increase of SOD activity at 2.5 to 25 ug/ml treated 24 hrs before H2O2 stimulation measured after 24 hrs; format: functional, cell-based; procedure, shortened: as §3

Row | Structure (SMILES) | Activity (U-373MG ATCC [1]) | fold induction at 24 h [2] | Activity (U-373MG ATCC [3]) | fold change (FC) [4] | fold change (FC) [5] | Activity [6] | Activity (U-373MG ATCC [7]) | Activity (U-373MG ATCC [8]) | Activity (U-373MG ATCC [9]) | Activity (U-373MG ATCC [10]) | Activity (U-373MG ATCC [11])
1 | CC(C)(C)c1cc(O)ccc1O | Active | – | – | – | – | – | – | – | – | – | –
2 | CC(=O)O[C@H]1[C@@H](O[C@@H]2O[C@@H](C)[C@H](O)[C@@H](O)[C@H]2O)[C@H]2[C@@H]3CC[C@H]4C[C@@H](O[C@H]5O[C@@H](CO)[C@H](O)[C@@H](O)[C@@H]5O[C@@H]5O[C@@H](C)[C@H](O)[C@@H](O)[C@H]5O)CC[C@]4(C)[C@H]3CC[C@]2(C)[C@H]1[C@H](C)CCCC(C)C [ACANTHIFOLIOSIDE G] | – | > 2 | Dose-dependent effect | 2 | 2.27 | Non-toxic | Dose-dependent effect | Dose-dependent effect | inactive | – | –
3 | CC[C@H](C(C)C)[C@@H](O)C[C@@H](C)[C@H]1[C@@H](OC(C)=O)[C@@H](O[C@@H]2O[C@@H](C)[C@H](O)[C@@H](O)[C@H]2O)[C@H]2[C@@H]3CC=C4C[C@@H](O[C@H]5O[C@@H](CO)[C@H](O)[C@@H](O)[C@@H]5O[C@@H]5O[C@@H](C)[C@H](O)[C@@H](O)[C@H]5O)CC[C@]4(C)[C@H]3CC[C@@]21C [ACANTHIFOLIOSIDE J] | – | – | – | – | 1.52 | – | – | – | – | Active | Active
